# Kir21 inh = inhibitors of mouse Kir2.1 inward-rectifier potassium channel. HEK293-Kir2.1, FluxOR thallium flux fluorescence; active compounds read low. 310,000 compounds, 0.85% hits. P35561. B-score at 10 µM;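 active means fluorescence ratio B-score at or below minus 3 SD of library scores, with starting-brightness B-score within 2 SD, cut at about -4.2 in these data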;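 further: channel flux triggered by added potassium and thallium sulfate stimulus; B-score of peak minus minimum fluorescence over baseline after thallium stimulus; more negative B-score means stronger Kir2.1 block with less thallium influx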
# TRPC4 block = TRPC4 (mouse) channel inhibition | Q9QUQ5 | HEK293 TRPC4beta/mu-opioid, DAMGO-evoked Fluo4 calcium flux; active compounds read low | B-score at 10 µM | 300,000 compounds, 0.39% hits | AID 2247;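 active means B-score over 3 SD under the library average, no early fluorescence shift, positive overall ratio signal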
# Target sequence (Q9QUQ5 whole entry, looked up): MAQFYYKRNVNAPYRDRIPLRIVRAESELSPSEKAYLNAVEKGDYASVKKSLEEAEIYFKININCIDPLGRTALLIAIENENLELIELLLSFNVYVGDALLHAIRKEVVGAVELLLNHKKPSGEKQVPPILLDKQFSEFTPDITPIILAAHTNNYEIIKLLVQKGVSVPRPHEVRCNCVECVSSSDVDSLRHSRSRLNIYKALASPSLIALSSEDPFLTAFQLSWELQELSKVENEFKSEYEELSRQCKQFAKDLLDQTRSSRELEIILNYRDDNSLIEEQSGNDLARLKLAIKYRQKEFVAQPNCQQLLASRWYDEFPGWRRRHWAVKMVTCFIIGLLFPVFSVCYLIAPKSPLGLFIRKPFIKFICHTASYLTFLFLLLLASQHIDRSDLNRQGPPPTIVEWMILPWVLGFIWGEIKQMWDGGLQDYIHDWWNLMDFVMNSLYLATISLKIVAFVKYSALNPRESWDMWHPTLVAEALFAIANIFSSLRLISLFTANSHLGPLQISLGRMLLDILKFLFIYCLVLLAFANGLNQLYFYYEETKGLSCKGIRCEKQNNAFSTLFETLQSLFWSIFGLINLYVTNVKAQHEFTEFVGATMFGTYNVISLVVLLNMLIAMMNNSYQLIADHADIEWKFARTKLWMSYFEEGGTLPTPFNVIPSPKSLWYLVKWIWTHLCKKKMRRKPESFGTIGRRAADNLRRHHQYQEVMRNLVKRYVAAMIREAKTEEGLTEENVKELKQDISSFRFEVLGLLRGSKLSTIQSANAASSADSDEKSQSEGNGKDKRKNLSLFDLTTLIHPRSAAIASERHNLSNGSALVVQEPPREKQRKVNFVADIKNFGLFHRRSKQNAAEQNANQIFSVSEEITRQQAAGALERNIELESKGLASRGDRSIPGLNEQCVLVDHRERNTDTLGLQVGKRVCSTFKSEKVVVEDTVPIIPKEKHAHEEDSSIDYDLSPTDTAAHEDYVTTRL
#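 System: stable TRPC4beta/mu-opioid receptor HEK293 cells; Dosing: single-point compound dosing; Measured by: Fluo4 Ca2+ flux fluorescence; Read-out basis: per-well B score of integrated baseline-normalized Fluo4 ratio.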
# TRPC4 act = TRPC4 (mouse) channel activation; Q9QUQ5; HEK293 TRPC4beta/mu-opioid, Fluo4 calcium fluorescence; active compounds read high; B-score at 10 µM; 310,000 compounds, 0.49% hits; AID 2237;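 active means B-score above 5 SD of library B-scores, and initial fluorescence ratio not above library mean plus 5 SD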;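 further: positive B-score marks a calcium rise read as TRPC4 activation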
#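 Assay system – TRPC4beta and mu-opioid receptor HEK293 stable cells · Measured by – Fluo4 fluorescence, kinetic · Schedule – dye loading 45 min room temperature, 110 s kinetic read · Read-out – B-scored integrated calcium fluorescence ratio · Controls – buffer and maximal DAMGO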
# TRPC6 activator = activates the mouse TRPC6 cation channel | Q61143 | 310,000 compounds, 0.13% hits | B-score at 10 µM | HEK293-TRPC6 membrane potential dye fluorescence; active compounds read high;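 active means B-score of the integrated fluorescence ratio above library mean plus 3 SD, and starting fluorescence ratio within library mean plus 5 SD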;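 further: higher score means more depolarization so channel activation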
# TRPC6 inhibitor = inhibitors of mouse TRPC6 channel; Q61143; HEK293-TRPC6, membrane potential dye, ACh-evoked depolarization; active compounds read low; B-score at 10 µM; 310,000 compounds, 1.1% hits; AID 2553;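 active means B-score under library mean minus 3 SD, initial fluorescence not abnormally high, positive integrated signal ratio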;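 further: B-score derived from integrated fluorescence ratio over the kinetic read; more negative B-score means stronger inhibition of depolarization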
# TRPC4 PAM = allosterically enhances the mouse TRPC4 cation channel | B-score at 10 µM | 310,000 compounds, 0.42% hits | AID 2227 | Q9QUQ5 | HEK293 TRPC4beta/mu-opioid, DAMGO EC20, Fluo-4 Ca2+ flux; active compounds read high;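 active means B-score of calcium response area above 5 SD of library B-scores, with initial fluorescence ratio within 5 SD of library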;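 further: B-score of integrated fluorescence ratio over time as area under calcium response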
# TRPC4 sel inh 2 = second check of whether TRPC6 inhibitors also affect mouse TRPC4; shares compounds with TRPC6 inhibitor; HEK293 TRPC4/MOR, membrane potential dye fluorescence; channel activated by saturating DAMGO dose; inhibition, % at 10 µM; 920 compounds, 42% hits; AID 2776;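 active means compounds whose fluorescence signal differed from control wells by over 3 SD, either direction, in both duplicate plates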
# TRPC4 spec = selectivity of TRPC6 inhibitors: effect on mouse TRPC4. shares compounds with TRPC6 inhibitor. 920 compounds, 61% hits. activity change, negative = inhibition, % at 10 µM. HEK293 TRPC4/mu-opioid, membrane potential fluorescence;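 active means rise or fall in signal beyond 3 SD of buffer-only wells in both replicate plates, either sign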;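 further: integrated kinetic ratio of fluorescence range over baseline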
# HEK293 MPD ctr 2-1 = second counter-screen for TRPC6 inhibitors: parental HEK293 cells; shares compounds with TRPC6 inhibitor; parental HEK293 membrane potential dye fluorescence; maximal acetylcholine challenge after compound addition; signal change vs control, % at 10 µM; 920 compounds, 31% hits;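 active means membrane potential signal moving either way by over 3 SD of the maximum-effect control, in both duplicate plates, meaning non-specific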
# HEK293 MPD ctr-1 = checks TRPC6 inhibitor effects in parental HEK293 cells | AID 2780 | membrane potential signal change, % at 10 µM | shares compounds with TRPC6 inhibitor | 920 compounds, 60% hits | parental HEK293 membrane potential dye fluorescence;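 active means membrane potential signal shifting up or down by more than 3 SD of buffer-only wells, on both duplicate plates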
# HEK293 MPD ctr-2 = parental HEK293 nonspecific activity of TRPC6 modulators; shares compounds with TRPC6 inhibitor; membrane potential dye fluorescence; membrane potential signal change, % at 10 µM; 2,400 compounds, 51% hits;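 active means membrane potential signal moves up or down beyond 5 SD from buffer-only wells, on both duplicate plates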
# HEK293 MPD ctr 2-2 = parental HEK293 nonspecific activity of TRPC6 modulators, second screen | shares compounds with TRPC6 inhibitor | membrane potential dye fluorescence; after compound, maximal acetylcholine stimulation | inhibition, % at 10 µM | 2,400 compounds, 14% hits | AID 488926;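 active means membrane potential signal drops by more than 5 SD from the mean control signal, in both duplicate plates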;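 further: plate controls were acetylcholine ECmax control wells for no effect and buffer only wells for full effect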
# TRPC4/MOR mod = selectivity of TRPC6 modulators against mouse TRPC4. HEK293 TRPC4/mu-opioid, membrane potential fluorescence. percent change from control (negative = decrease, positive = increase), % at 10 µM. shares compounds with TRPC6 inhibitor. 2,400 compounds, 69% hits;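 active means membrane potential signal moved up or down beyond 5 SD of buffer control wells, in both duplicate plates, actives on both sides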;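 further: plate controls were assay buffer wells for no effect and DAMGO maximal-effect wells for full effect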
# TRPC4 ctr inh 2 = second selectivity test of TRPC6 modulators against mouse TRPC4; shares compounds with TRPC6 inhibitor; HEK293 TRPC4/mu-opioid, membrane potential dye fluorescence; stimulated with maximal-effect DAMGO; inhibition, % at 10 µM; 2,400 compounds, 55% hits; AID 488928;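 active means drop in membrane potential signal beyond 5 SD of the control wells in both duplicate plates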;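 further: TRPC4 counter screen for TRPC6 hits run under conditions tuned for TRPC6 not TRPC4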
# TRPC6 block conf = confirmation of mouse TRPC6 inhibitors. HEK293-TRPC6, membrane potential dye, ACh-evoked depolarization. shares compounds with TRPC6 inhibitor. inhibition, % at 10 µM. 3,300 compounds, 43% hits;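 active means fluorescence ratio falls more than 5 SD below the full-stimulation control mean, in both duplicate runs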;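 further: integrated fluorescence ratio of peak minus minimum over baseline after agonist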
# TRPC6 act conf = mouse TRPC6 activator confirmation | activation, % at 10 µM | AID 488961 | shares compounds with TRPC6 inhibitor | 2,800 compounds, 11% hits | HEK293-TRPC6 membrane potential dye fluorescence, FDSS;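 active means ratio signal rise beyond 5 SD above unstimulated control wells' mean, seen in both duplicate runs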;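 further: plate controls were buffer EC0 wells for no effect and acetylcholine ECmax response for full effect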
# Starred values were filed as active, the others as inactive; i = inactive; nt = no result given. In the library only some 3% were active in any assay of this set; here they are far more common.
SMILES,Kir21 inh,TRPC4 block,TRPC4 act,TRPC6 activator,TRPC6 inhibitor,TRPC4 PAM,HEK293 MPD ctr-2,HEK293 MPD ctr 2-2,TRPC4/MOR mod,TRPC4 ctr inh 2,TRPC6 block conf,TRPC6 act conf,others
CCn1c(SCC(=O)Nc2ccccc2C)nc2nc3c(cc2c1=O)COC(C)(C)C3,-0.09,i,i,i,i,i,nt,nt,nt,nt,nt,nt,
COc1ccc(-c2c[n+]3c(n2-c2ccccc2)SCC3)cc1,-0.5,i,i,i,-8.2*,i,nt,nt,nt,nt,63%*,i,TRPC4 sel inh 2=i;TRPC4 spec=-12%*;HEK293 MPD ctr 2-1=-12%*;HEK293 MPD ctr-1=-172%*
CCN1CCc2c(C#N)c(NCc3ccccc3)nc(N(CC)CC)c2C1,-2,i,i,i,-7.2*,i,nt,nt,nt,nt,i,i,TRPC4 sel inh 2=66%*;TRPC4 spec=-10%*;HEK293 MPD ctr 2-1=i;HEK293 MPD ctr-1=i
CCN(c1ccc(NC(=O)c2ccc(Cl)nc2)cc1)C(C)C,1.1,i,i,i,-6.5*,i,i,i,i,i,i,i,
Oc1ccccc1-c1nc(NCCN2CCOCC2)c2ccccc2n1,-0.26,i,i,i,-8.3*,i,nt,nt,nt,nt,68%*,i,TRPC4 sel inh 2=58%*;TRPC4 spec=-19%*;HEK293 MPD ctr 2-1=i;HEK293 MPD ctr-1=-328%*
CCCCCn1c2c(c(=N)c3ccccc31)CCC2,0.29,-8*,i,i,-8.1*,i,nt,nt,nt,nt,71%*,i,TRPC4 sel inh 2=56%*;TRPC4 spec=-26%*;HEK293 MPD ctr 2-1=20%*;HEK293 MPD ctr-1=-388%*
N#CCCN(CCN1CCCC1)S(=O)(=O)c1ccc(-c2ccc([N+](=O)[O-])cc2)cc1,0,i,i,i,-7.8*,i,nt,nt,nt,nt,88%*,i,TRPC4 sel inh 2=32%*;TRPC4 spec=-27%*;HEK293 MPD ctr 2-1=30%*;HEK293 MPD ctr-1=-268%*
CC(C)(C)C1CCc2c(sc3ncn(N)c(=N)c23)C1 (stereo not drawn),-3,i,i,i,-6.5*,i,i,i,-16%*,67%*,46%*,i,
CCC(C(=O)NC1CCCC1)N(Cc1ccco1)C(=O)CNS(=O)(=O)c1ccccc1 (stereo not drawn),1.2,i,i,i,i,i,nt,nt,nt,nt,nt,nt,
CCc1ccc(CN2CCC(Oc3ccc(C(=O)N4CCCC4)cc3)CC2)cc1,-0.85,i,i,i,i,i,nt,nt,nt,nt,nt,nt,
COc1ccccc1C(=O)NC1CCCCCCC1,-0.19,i,i,i,i,i,nt,nt,nt,nt,nt,nt,
O=C(CS(=O)(=O)c1ccccc1)NCc1ccc(Cl)cc1,-0.97,i,i,i,i,i,nt,nt,nt,nt,nt,nt,
CCN(CC)c1nc2ccccc2n2cnnc12,0.03,i,i,i,i,i,nt,nt,nt,nt,nt,nt,
O=C(CN1C(=O)c2ccc(Br)cc2C1=O)NCC1CCCO1 (stereo not drawn),-1.4,i,i,i,-8.9*,i,i,i,i,i,82%*,nt,
N#CC(c1cccc(Cl)c1)c1ccc2c(C(F)(F)F)cc(C(F)(F)F)nc2n1 (stereo not drawn),-1.4,i,i,i,-10*,i,nt,nt,nt,nt,75%*,i,TRPC4 sel inh 2=i;TRPC4 spec=0.8%*;HEK293 MPD ctr 2-1=i;HEK293 MPD ctr-1=0.4%*
COc1cccc(-c2c(C(=O)N/N=C/c3ccoc3)nnn2-c2nonc2N)c1,-0.05,i,i,i,i,i,nt,nt,nt,nt,nt,nt,
Oc1ccccc1/C=N/Nc1cc(N2CCCC2)nc(N2CCCC2)n1,-1.1,i,i,i,-5.2*,i,i,i,16%*,i,i,nt,
Cc1cnc(NC(=O)CSC(=S)N2CCOCC2)s1,-0.11,i,i,i,i,i,nt,nt,nt,nt,nt,nt,
CC(C)(c1ccccc1)c1ccc(OCCN2CCOCC2)cc1,0.43,i,i,i,i,i,nt,nt,nt,nt,nt,nt,
CN(Cc1ccccc1)C(=O)CCS(=O)(=O)c1ccc2c(c1)NC(=O)CS2,-1.2,i,i,i,i,i,nt,nt,nt,nt,nt,nt,
CCc1ccc(CNC(=O)c2cc3c(C)nc4ccccc4c3o2)cc1,0.6,i,i,i,i,i,nt,nt,nt,nt,nt,nt,
CSc1ccc(CN(C)C(=O)CNC(=O)c2ccc3c(c2)OCO3)cc1,1.2,i,i,i,i,i,nt,nt,nt,nt,nt,nt,
COc1ccc2c(c1)S/C(=C\C(=O)c1ccncc1)N2C,-0.59,i,i,i,-5.9*,i,100%*,i,-67%*,34%*,i,i,
c1cnc2ccc(C(c3nnnn3C3CCCCC3)N3CCCCC3)cc2c1 (stereo not drawn),-0.89,i,i,i,-5.9*,i,149%*,i,35%*,30%*,54%*,nt,
CC(C(=O)Nc1cccnc1)c1ccc([N+](=O)[O-])cc1 (stereo not drawn),-0.02,i,i,i,i,i,nt,nt,nt,nt,nt,nt,
